Test results taken from ChEMBL document CHEMBL3297719, “Hybrid dopamine uptake blocker-serotonin releaser ligands: a new twist on transporter-focused therapeutics” (ACS Med Chem Lett, 2014).
Calls of active or inactive are those of the source. The calls are words filed in the database; no cut-off is given here.

Columns and labels:
[1] = target: T1, Sodium-dependent dopamine transporter (Rattus norvegicus, UniProt P23977); test: Induction of DAT-mediated dopamine release in rat synaptosomes; assay type: subcellular, Brain
T1 sequence (P23977 whole entry): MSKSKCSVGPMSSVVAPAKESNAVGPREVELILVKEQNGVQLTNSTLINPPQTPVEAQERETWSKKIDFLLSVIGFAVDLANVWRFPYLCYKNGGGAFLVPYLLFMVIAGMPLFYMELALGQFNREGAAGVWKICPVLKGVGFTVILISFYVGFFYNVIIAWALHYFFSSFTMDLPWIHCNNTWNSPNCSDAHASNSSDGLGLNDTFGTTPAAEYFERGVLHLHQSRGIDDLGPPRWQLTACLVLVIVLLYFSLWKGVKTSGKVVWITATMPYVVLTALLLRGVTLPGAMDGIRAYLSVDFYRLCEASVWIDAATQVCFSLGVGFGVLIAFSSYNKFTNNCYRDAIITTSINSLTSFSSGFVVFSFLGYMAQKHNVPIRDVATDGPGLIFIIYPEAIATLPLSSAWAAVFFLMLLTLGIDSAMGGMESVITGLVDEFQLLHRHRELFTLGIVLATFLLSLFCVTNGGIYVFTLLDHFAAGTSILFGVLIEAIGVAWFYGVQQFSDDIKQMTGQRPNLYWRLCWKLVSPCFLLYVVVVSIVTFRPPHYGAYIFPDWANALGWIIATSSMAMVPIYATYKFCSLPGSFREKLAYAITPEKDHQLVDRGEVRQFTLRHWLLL
Summary of the method: (§1)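 Synaptosomes prepared from rat brain homogenate. Each compound was run in both the release assay and the uptake-inhibition assay to classify it as a releasing substrate or an uptake inhibitor. Dose-response curves were then completed only for the assigned activity. Values are means ± SD from N = 3 experiments, each performed in triplicate.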

[2] = target: T2, 5-hydroxytryptamine receptor 1A (Homo sapiens) (UniProt P08908); test: Agonist activity at human 5HT1A expressed in CHO cells coexpressing Galpha16 at 10 uM by calcium mobilization assay; assay type: functional, cell-based
T2 sequence (whole entry): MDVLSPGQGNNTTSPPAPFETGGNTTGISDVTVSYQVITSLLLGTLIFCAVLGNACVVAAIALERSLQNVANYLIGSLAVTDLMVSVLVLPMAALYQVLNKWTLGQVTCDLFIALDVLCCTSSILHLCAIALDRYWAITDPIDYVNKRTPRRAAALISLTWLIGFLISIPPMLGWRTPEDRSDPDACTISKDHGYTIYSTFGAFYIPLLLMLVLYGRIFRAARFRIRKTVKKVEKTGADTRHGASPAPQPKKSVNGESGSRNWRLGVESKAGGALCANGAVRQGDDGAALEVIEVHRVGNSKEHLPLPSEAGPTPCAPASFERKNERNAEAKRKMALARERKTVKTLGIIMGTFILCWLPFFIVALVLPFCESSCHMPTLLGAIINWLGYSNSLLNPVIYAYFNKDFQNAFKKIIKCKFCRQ

[3] = target: T3, Sodium-dependent serotonin transporter (Rattus norvegicus, UniProt P31652); test: Induction of SERT-mediated serotonin release in rat synaptosomes; assay type: subcellular, Brain; summary of the method: as §1
T3 sequence (P31652 whole entry): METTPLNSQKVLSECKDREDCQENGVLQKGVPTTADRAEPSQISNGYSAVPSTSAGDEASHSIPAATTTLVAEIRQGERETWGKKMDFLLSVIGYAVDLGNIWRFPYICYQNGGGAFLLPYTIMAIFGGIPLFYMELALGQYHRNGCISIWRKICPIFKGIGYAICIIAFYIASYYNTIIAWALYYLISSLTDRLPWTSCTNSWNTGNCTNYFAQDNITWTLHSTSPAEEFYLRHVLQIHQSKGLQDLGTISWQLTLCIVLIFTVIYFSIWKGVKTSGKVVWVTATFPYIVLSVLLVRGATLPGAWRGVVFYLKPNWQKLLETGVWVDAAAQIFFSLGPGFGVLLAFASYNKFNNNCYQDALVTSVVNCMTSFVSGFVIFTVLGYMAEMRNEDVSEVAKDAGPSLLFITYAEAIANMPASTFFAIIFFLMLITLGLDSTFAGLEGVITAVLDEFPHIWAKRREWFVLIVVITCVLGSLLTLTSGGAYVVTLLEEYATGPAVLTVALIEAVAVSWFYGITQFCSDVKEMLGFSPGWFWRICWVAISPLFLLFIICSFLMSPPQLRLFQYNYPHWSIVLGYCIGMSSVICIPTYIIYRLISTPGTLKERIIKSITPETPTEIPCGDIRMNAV

[4] = target: Transporter (Rattus norvegicus) (UniProt Q63380); test: Induction of NET-mediated norepinephrine release in rat synaptosomes; assay type: subcellular; conditions: Brain; summary of the method: as §1
Sequence of Transporter (Rattus norvegicus) (Q63380 as listed by the source): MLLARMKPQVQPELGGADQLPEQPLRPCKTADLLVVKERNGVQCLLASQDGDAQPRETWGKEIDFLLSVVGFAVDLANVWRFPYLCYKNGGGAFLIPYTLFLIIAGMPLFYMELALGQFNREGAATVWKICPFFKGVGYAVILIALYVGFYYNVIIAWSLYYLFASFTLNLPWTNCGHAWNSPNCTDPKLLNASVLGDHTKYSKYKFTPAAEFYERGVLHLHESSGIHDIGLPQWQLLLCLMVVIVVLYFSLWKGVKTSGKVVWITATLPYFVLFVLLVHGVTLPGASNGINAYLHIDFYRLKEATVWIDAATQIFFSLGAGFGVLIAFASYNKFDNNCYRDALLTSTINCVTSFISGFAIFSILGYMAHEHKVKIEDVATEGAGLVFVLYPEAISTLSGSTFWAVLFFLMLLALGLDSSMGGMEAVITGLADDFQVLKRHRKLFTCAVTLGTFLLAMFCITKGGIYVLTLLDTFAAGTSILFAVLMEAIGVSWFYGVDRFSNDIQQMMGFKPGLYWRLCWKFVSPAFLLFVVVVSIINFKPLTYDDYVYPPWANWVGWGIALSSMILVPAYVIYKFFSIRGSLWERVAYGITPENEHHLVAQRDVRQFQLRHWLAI

[5] = target: Transporter (Rattus norvegicus) (UniProt Q63380); test: Inhibition of NET-mediated norepinephrine uptake in rat synaptosomes; assay type: subcellular; conditions: Brain; summary of the method: as §1
[6] = target: 5-hydroxytryptamine receptor 2A (Homo sapiens) (UniProt P28223); test: Agonist activity at human 5HT2A expressed in HEK293 cells at 10 uM by calcium mobilization assay; assay type: functional, cell-based
Sequence of 5-hydroxytryptamine receptor 2A (Homo sapiens) (P28223 whole entry): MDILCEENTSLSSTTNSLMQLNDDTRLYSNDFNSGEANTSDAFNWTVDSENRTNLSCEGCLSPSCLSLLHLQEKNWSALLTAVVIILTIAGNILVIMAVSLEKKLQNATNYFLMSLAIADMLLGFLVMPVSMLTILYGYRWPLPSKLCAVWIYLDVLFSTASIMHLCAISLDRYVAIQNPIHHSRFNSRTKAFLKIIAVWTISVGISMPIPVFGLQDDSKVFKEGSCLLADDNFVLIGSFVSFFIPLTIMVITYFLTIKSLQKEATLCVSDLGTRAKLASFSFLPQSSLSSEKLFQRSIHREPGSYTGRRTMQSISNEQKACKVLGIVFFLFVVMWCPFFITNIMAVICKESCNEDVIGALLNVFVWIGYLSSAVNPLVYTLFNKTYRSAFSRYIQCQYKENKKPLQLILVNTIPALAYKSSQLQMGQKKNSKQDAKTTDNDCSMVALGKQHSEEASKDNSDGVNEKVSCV

[7] = target: 5-hydroxytryptamine receptor 2A (Homo sapiens) (UniProt P28223); test: Agonist activity at human 5HT2A expressed in CHOK1 cells at 10 uM after 3 hrs by beta-arrestin recruitment assay; assay type: cell-based; conditions: CHO-K1
[8] = target: 5-hydroxytryptamine receptor 2B (Homo sapiens) (UniProt P41595); test: Agonist activity at human 5HT2B expressed in HEK293 cells at 10 uM by calcium mobilization assay; assay type: functional, cell-based
Sequence of 5-hydroxytryptamine receptor 2B (Homo sapiens) (P41595 whole entry): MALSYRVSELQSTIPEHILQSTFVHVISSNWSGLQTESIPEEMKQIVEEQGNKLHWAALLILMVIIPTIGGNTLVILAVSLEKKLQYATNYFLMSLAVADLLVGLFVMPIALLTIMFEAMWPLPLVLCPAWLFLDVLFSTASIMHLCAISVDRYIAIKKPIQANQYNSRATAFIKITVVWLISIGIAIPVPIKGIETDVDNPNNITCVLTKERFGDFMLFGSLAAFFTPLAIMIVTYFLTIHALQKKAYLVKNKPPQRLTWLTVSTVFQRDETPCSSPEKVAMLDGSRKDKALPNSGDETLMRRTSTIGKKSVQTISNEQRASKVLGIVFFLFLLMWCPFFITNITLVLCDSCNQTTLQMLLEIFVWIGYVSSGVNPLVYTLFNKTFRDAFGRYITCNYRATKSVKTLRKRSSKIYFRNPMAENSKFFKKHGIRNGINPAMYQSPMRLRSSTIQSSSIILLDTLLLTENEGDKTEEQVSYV

[9] = target: 5-hydroxytryptamine receptor 2B (Homo sapiens) (UniProt P41595); test: Agonist activity at human 5HT2C expressed in HEK293 cells at 10 uM by calcium mobilization assay; assay type: functional, cell-based
[10] = target: T3, Sodium-dependent serotonin transporter; test: Inhibition of SERT-mediated serotonin uptake in rat synaptosomes; assay type: subcellular, Brain; summary of the method: as §1
[11] = target: T1, Sodium-dependent dopamine transporter; test: Inhibition of DAT-mediated dopamine uptake in rat synaptosomes; assay type: subcellular, Brain; summary of the method: as §1
[12] = target: Sodium-dependent serotonin transporter (Homo sapiens, UniProt P31645); test: Induction of SERT (unknown origin)-mediated serotonin release
Sequence of Sodium-dependent serotonin transporter (Homo sapiens, UniProt P31645) (P31645 whole entry): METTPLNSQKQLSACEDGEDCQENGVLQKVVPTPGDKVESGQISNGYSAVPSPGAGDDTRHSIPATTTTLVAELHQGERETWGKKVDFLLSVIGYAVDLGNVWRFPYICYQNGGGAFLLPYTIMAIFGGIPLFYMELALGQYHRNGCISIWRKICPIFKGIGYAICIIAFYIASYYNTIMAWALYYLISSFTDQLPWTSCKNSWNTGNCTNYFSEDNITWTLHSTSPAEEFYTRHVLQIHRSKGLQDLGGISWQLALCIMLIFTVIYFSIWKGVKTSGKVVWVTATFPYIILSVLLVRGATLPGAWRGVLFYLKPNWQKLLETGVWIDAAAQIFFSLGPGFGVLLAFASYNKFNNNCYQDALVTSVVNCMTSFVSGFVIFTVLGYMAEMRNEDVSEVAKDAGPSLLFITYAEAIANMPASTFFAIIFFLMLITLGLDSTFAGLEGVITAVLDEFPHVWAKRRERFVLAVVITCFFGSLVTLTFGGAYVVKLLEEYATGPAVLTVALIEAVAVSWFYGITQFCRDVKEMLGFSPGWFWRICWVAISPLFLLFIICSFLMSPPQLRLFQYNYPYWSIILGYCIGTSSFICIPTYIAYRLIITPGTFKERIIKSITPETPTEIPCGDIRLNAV

[13] = target: Sodium-dependent dopamine transporter (Homo sapiens, UniProt Q01959); test: Inhibition of DAT (unknown origin)-mediated dopamine reuptake
Sequence of Sodium-dependent dopamine transporter (Homo sapiens, UniProt Q01959) (Q01959 whole entry): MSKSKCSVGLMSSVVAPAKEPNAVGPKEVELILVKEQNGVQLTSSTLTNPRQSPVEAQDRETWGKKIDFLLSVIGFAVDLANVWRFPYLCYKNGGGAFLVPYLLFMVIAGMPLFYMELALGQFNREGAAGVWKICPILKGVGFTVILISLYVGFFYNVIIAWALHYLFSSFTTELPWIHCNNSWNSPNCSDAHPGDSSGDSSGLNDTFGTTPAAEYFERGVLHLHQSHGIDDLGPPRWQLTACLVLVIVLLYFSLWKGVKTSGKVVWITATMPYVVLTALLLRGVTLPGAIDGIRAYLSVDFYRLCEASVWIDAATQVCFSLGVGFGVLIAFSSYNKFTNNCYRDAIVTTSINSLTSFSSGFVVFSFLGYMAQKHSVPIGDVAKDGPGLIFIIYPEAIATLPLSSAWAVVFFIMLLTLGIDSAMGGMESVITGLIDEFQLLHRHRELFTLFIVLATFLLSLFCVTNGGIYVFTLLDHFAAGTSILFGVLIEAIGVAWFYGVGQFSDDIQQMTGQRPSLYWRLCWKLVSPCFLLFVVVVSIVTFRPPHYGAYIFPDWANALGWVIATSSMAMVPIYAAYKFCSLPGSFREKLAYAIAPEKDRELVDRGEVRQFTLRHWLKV

Compound | EC50 [1] [nM] | Activity [2] | EC50 [3] [nM] | Activity [4] | inhibition [5] | Activity [6] | Activity [7] | Activity [8] | Activity [9] | IC50 [10] [nM] | IC50 [11] [nM] | EC50 [12] [nM] | Ki [13] [nM]
CCC(Cc1ccccc1)NC (stereo not drawn) | 225 | inactive | 4700 | Active | Active | inactive | inactive | inactive | inactive | – | – | – | –
CCC(NC)C(=O)c1ccccc1 (stereo not drawn) | 411 | inactive | – | Active | Active | inactive | inactive | inactive | inactive | > 10000 | – | – | –
CC(N)Cc1cccc(Cl)c1 (stereo not drawn) | – | inactive | – | Active | Active | inactive | inactive | inactive | inactive | – | – | – | –
CC(NC1CC1)C(=O)c1ccc(Cl)cc1 (stereo not drawn) | – | inactive | 1630 | Active | Active | inactive | inactive | inactive | inactive | – | 2010 | – | –
Cc1ccc(C(=O)C(C)NC2CC2)cc1 (stereo not drawn) | – | inactive | 667 | Active | Active | inactive | inactive | inactive | inactive | – | 1100 | – | –
CNC(C)C(=O)c1cccc(Cl)c1 (stereo not drawn) | 46.8 | inactive | 410 | Active | Active | inactive | inactive | inactive | inactive | – | – | – | –
CCCC(N)Cc1ccccc1 (stereo not drawn) | – | inactive | – | Active | Active | inactive | inactive | inactive | inactive | > 10000 | 2600 | – | –
Cc1cccc(C(=O)C(C)NC2CC2)c1 (stereo not drawn) | – | inactive | 1070 | Active | Active | inactive | inactive | inactive | inactive | – | 1100 | – | –
COc1cccc(C(=O)C(C)NC2CC2)c1 (stereo not drawn) | – | inactive | 1010 | Active | Active | inactive | inactive | inactive | inactive | – | 2370 | – | –
C[C@H](NC1CC1)C(=O)c1cccc(Cl)c1 | – | inactive | 562 | Active | Active | inactive | inactive | inactive | inactive | – | 294 | – | –
CCCNC(C)C(=O)c1cccc(Cl)c1 (stereo not drawn) | – | inactive | – | Active | Active | inactive | inactive | inactive | inactive | > 10000 | 793 | – | –
CC(NC1CC1)C(=O)c1cccc(Br)c1 (stereo not drawn) | – | inactive | 621 | Active | Active | inactive | inactive | inactive | inactive | – | 386 | – | –
C[C@@H](NC1CC1)C(=O)c1cccc(Cl)c1 | – | inactive | 733 | Active | Active | inactive | inactive | inactive | inactive | – | 369 | – | –
CCNC(C)C(=O)c1ccccc1 (stereo not drawn) | – | – | – | – | – | – | – | – | – | – | – | 2120 | 1010
CC(NC1CC1)C(=O)c1cccc(Cl)c1 (stereo not drawn) | – | inactive | 1330 | Active | Active | inactive | inactive | inactive | inactive | – | 533 | – | –
CCNC(C)C(=O)c1cccc(Cl)c1 (stereo not drawn) | – | inactive | – | Active | Active | inactive | inactive | inactive | inactive | > 10000 | 5920 | – | –
Cc1ccc(C(=O)C(C)NC2CC2)cc1Cl (stereo not drawn) | – | inactive | 181 | Active | Active | inactive | inactive | inactive | inactive | – | 592 | – | –
CC(NC1CC1)C(=O)c1ccc(Cl)c(Cl)c1 (stereo not drawn) | – | inactive | 356 | Active | Active | inactive | inactive | inactive | inactive | – | 425 | – | –
